A selection follows.
Apaf-1 act = activates human Apaf-1 apoptosome. O14727. Apaf-1 apoptosome caspase-3 activation, DEVD-Rh110 fluorescence; hits give low values. activity change, negative = activation, % at 20 µM. 330,000 tested, 0.31% active. AID 489031;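 active = activity change at or below -40% at 20 µM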
Target sequence (O14727 whole entry, looked up): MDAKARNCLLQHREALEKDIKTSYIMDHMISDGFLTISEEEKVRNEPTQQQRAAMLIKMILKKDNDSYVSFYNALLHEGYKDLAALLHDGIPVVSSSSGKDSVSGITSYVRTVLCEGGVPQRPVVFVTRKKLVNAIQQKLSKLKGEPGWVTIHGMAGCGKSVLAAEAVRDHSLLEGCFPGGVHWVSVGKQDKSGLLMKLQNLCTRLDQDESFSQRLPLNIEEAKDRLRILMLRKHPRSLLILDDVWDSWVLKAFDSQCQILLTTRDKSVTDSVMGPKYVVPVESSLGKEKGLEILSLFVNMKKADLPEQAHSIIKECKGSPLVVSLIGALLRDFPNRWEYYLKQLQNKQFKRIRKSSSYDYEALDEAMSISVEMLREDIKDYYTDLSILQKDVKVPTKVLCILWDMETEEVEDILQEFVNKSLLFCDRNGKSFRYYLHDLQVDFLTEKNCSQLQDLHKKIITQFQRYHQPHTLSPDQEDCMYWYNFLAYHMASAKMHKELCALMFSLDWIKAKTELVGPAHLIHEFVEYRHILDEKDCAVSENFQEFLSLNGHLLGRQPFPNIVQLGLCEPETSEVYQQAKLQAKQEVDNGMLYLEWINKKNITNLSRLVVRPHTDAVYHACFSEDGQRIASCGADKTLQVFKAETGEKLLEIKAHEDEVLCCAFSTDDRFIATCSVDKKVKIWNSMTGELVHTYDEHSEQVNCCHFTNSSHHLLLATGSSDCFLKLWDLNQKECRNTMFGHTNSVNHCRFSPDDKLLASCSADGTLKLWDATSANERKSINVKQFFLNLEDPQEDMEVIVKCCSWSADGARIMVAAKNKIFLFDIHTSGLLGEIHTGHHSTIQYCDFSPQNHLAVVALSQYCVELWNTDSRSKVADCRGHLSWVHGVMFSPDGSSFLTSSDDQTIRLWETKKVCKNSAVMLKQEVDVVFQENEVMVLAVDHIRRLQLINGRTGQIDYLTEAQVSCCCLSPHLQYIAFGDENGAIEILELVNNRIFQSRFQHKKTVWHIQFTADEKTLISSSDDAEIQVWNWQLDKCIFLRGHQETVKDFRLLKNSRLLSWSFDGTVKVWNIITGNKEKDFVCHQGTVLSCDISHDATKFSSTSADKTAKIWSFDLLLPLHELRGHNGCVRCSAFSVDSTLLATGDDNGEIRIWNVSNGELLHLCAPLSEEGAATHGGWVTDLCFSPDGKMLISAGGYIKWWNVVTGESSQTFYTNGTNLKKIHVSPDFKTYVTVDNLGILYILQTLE
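System: Reconstituted apoptosome of Apaf-1, cytochrome c, caspase-9, procaspase-3 | Reagent: dATP, cytochrome c, and (Z-DEVD)2-Rh110 caspase-3 substrate | Times: 30 min compound preincubation and 50 min reaction, both room temperature | Detection: Caspase-3-released Rh110 fluorescence, 540 nm emission, 480 nm excitation | Measure: Caspase-3 activity via Apaf-1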
Rh110 act interf = counter-screen for Apaf-1 activators: fluorescence interference. Rh110 fluorescence interference, quenched caspase reaction, Ex480/Em540. fluorescence interference (activity change), % at 20 µM, hits read low. shares compounds with Apaf-1 act. 980 tested, under 10 active;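 active = mean activity change at or below -40% when tested at 20 µM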
Apaf-1 act conf2 = confirmation of human Apaf-1 activators; shares compounds with Apaf-1 act; reconstituted apoptosome caspase-3 activity, DEVD-Rh110 fluorescence; hits give low values; activity change, negative = activation, % at 20 µM; 980 tested, 5% active;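 active = mean activity change at or below -40%, meaning activation of 40% or more, at 20 µM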
Apaf1 act interf = counter-screen for Apaf-1 activators: fluorescence interference, dose response; fluorescence interference counterscreen, Apaf-1 activator assay; shares compounds with Apaf-1 act; EC50, µM; AID 588592; 55 tested, under 10 active; call rule not given here
* = called active by the depositor; · = no result given; + = active, no number.

SMILES	Apaf-1 act	Rh110 act interf	Apaf-1 act conf2	others
COc1cc(/C=C2\C(=O)N(c3ccc(S(N)(=O)=O)cc3)N=C2C)ccc1OC(=O)c1ccco1	91	·	·
O=C(Nc1ccccc1C(=O)N1CCN(Cc2ccccc2)CC1)c1ccccc1	-95*	-15	8
CC(=O)c1ccc(OCC(O)CN2CCN(Cc3ccc4c(c3)OCO4)CC2)cc1 (stereo not drawn)	0	·	·
COc1ccc(O)c(N)c1	76	·	·
Cc1ccc(C)c(N2CCN(S(=O)(=O)c3cn(C)cn3)CC2)c1	-78*	-4	8
COc1cc(C(=O)N2CCN(c3cccc(C)c3C)CC2)ccc1OCC(=O)N1CCOCC1	51	·	·
COc1cc(/C=C2/C(=O)N(c3ccc([N+](=O)[O-])cc3)N=C2N2CCOCC2)ccc1O	86	·	·
Cc1ccccc1Oc1ncnc2oc(-c3ccccc3)cc12	-75*	-6	11
C=C(C)C(=O)Nc1cccc(C2=NOC3(C2)C[C@@H](C(N)=O)N(C(=O)C2(C)CC2)C3)c1 (stereo partly drawn)	-295*	·	·
CCN(CC)C1=CC2=CC(=C(C#N)C#N)CCC2CC1 (stereo not drawn)	-141*	+	-77*
CC1(C(=O)Nc2cccc3ccccc23)CC1(Br)Br (stereo not drawn)	56	·	·
Cc1cc(C(C)(C)CC(C)(C)C)ccc1OCCOCC[N+](C)(C)Cc1ccccc1	86	·	·
Cc1cc(/C=C2\SC(=O)N(C)C2=O)c(C)n1-c1ccc(O)cc1	71	·	·
COC(=O)c1c(C(=O)OC)c2cccc3cc(-c4ccccc4)c4ccc1c4n32	65	·	·
COc1ccc(C[C@H]2CN3C(=NC[C@@H]3C(C)C)N2CCNC(=O)c2ccc(C)c(Br)c2)cc1	47	·	·
COc1ccc(C2c3sc(=O)[nH]c3SC3C(=O)N(c4ccccc4)C(=O)C32)cc1 (stereo not drawn)	-178*	4	10
CC(=O)C1=C(c2cccc([N+](=O)[O-])c2)N(C(C)=O)n2c(C)nnc2S1	44	·	·
CCCn1nc(C(=O)Nc2ccc(-n3cnnn3)cc2)c2ccccc2c1=O	71	·	·
NC1=NC[C@@H](CC2CCCCC2)N1CCc1cc(C(F)(F)F)cc(C(F)(F)F)c1	79	·	·
C#CCOCCOCCOCCNc1nc(N2CCN(C(=O)[C@H](Cc3cc4ccccc4[nH]3)n3cc([C@@H](N)C(C)CC)nn3)CC2)nc(N2CCN(C(=O)[C@H](CCCCN)n3cc([C@@H](N)CC(C)C)nn3)CC2)n1 (stereo partly drawn)	41	·	·
CCOC(=O)C1=C(c2ccccc2)NC(N)=NC1c1ccc(OCc2ccc(C(=O)OC)cc2)cc1 (stereo not drawn)	61	·	·
CCOc1ccc(C(=O)Nc2sc3c(c2C(=O)OC)CC(C)(C)NC3(C)C)cc1	41	·	·
CN(C)c1ncc(C2=C(Cl)C(=O)C(N3CCCC3)=C(Cl)C2=O)s1	83	·	·
COc1cc2[nH]c(C(=O)NN)c(N)c2cc1OC	48	·	·
Cc1cc(/C=N/n2cnnc2)c(C)n1-c1ccc(OCc2ccc(Cl)cc2Cl)cc1	46	·	·
SMILES	Apaf-1 act	Rh110 act interf	Apaf-1 act conf2	others
Oc1ccccc1CNc1cccc2cccnc12	95	·	·
O=C1CC(N2CCOCC2)=NN1c1ccc([N+](=O)[O-])cc1	94	·	·
CCOc1ccccc1NC(=O)c1cc(-c2ccccn2)nc2ccccc12	53	·	·
CCOc1ccccc1N1CCN(C(=O)C2c3ccccc3Oc3ccccc32)CC1	41	·	·
C=CCN1C(=O)C2(OCCCO2)c2ccccc21	-42*	8	15
COc1cc(C(=O)NC(C)c2ccc(-n3ccnc3)cc2)cc(OC)c1C (stereo not drawn)	41	·	·
N#Cc1c(/N=C/c2ccco2)sc2c1CCCCC2	-169*	1	22
CCc1nn(CCCC(=O)NCc2ccccc2Br)c(=O)c2cc3occc3n12	46	·	·
O=C(NCc1nnc(SCC(=O)N2CCCCCC2)o1)c1ccccc1F	-251*	8	13
Cc1ccc(NC(=S)Nc2cccc3cnccc23)cc1	96	·	·
CCOc1ccc(NC(=O)CN(C)C(=O)c2ccccc2OCc2cccc(C)c2)cc1OCC	46	·	·
CCC(CO)Oc1cc(NCc2cccnc2)c2ncn(C(C)C)c2c1 (stereo not drawn)	63	·	·
Cc1oc2c(c1C(=O)N1CCC(C)CC1)C(=O)c1ccccc1C2=O	42	·	·
O=C(CSc1ccc2nnc(CCNC(=O)c3ccccc3)n2n1)Nc1ccccc1	-293*	3	-3
COc1ccc(-c2nn(-c3ccccc3)cc2/C=C(\C#N)C(N)=O)cc1[N+](=O)[O-]	-53*	-1	-29
COC(=O)c1[nH]c2cc(C)ccc2c1NC(=O)CN1CCc2cc(OC)c(OC)cc2C1	-176*	-2	12
COc1ccc(NCc2cc3cc(OC)ccc3[nH]c2=O)cc1	47	·	·
Cc1cc(N)c2cc(NC(=O)/C=C/c3ccccc3Cl)ccc2n1	64	·	·
Cc1ccc(NC(=O)c2ccc(OC(=O)COc3ccc(Cl)cc3C)cc2)cc1	-486*	-6	8
COC(=O)NCc1ccc(Cl)c(Cl)c1	-71*	-3	-3
O=C(O)CCCN1C(=O)/C(=C\c2ccc(-c3nc4ccccc4s3)o2)SC1=S	-81*	16	-120*	Apaf1 act interf=>100
O=C(CC1Nc2cccc3cccc(c23)NC1=O)Nc1ccccc1 (stereo not drawn)	96	·	·
COc1ccc(Nc2ccc3c(c2)=NC2(CCCCC2)[N+]=3[O-])cc1	80	·	·
COc1cc(/C=C2/C(=O)N(c3cccc(Br)c3)N=C2C)cc(OC)c1O	82	·	·
CCCCCN=C(N)N/N=C/c1c[nH]c2ccc(OC)cc12	78	·	·
SMILES	Apaf-1 act	Rh110 act interf	Apaf-1 act conf2	others
c1ccc(C[C@H]2CN=C(Nc3ccccc3)N2CCCC2CCCCC2)cc1	47	·	·
O=c1[nH]c(C2CCN(S(=O)(=O)c3ccc(C(F)(F)F)cc3)CC2)nc2c1nnn2Cc1ccc(F)cc1	41	·	·
Cc1occc1C(=O)Nc1ccc2ccccc2c1	-351*	1	15
O=C1C(=C(O)c2ccccc2)C(=O)c2ccccc21	41	·	·
COc1ccc2cnn(-c3ccc(OC(F)(F)F)cc3)c(=O)c2c1OC	-49*	1	2
CC(C)(C)C(=O)[C@@H]1[C@@H]2C(=O)N(c3ccc4c(c3)OCCO4)C(=O)[C@@H]2C2c3ccccc3C=CN21 (stereo partly drawn)	62	·	·
CN(C)CCCNC(=O)C[C@H]1C[C@H](C(=O)N2CCCCC2)[C@@]2(CCc3ccccc3)c3[nH]c4cc(-c5ccco5)ccc4c3CCN2C1=O	72	·	·
COc1ccc2nc(C)cc(N/N=C/c3ccc(F)cc3)c2c1	50	·	·
Clc1ccc(C2=Nn3c(nnc3-c3n[nH]c4c3CCC4)SC2)cc1Cl	43	·	·

Bioassay records: PubChem, Sanford-Burnham Center for Chemical Genomics
